Hits are enriched below; roughly 6% of the tested compounds scored in any of these assays.
H69AR inhibit = proliferation blockers of H69AR lung cancer cells, primary screen, cell-based, human, 86K library; 85,000 tested, 6% active; H69AR lung tumor viability, ATP luminescence, 72 h; hits give low values; AID 598, 2007; viability, % at 10 µM;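 active = viability at or below 40%; inactive = viability above 40%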;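 note: multidrug resistant small cell line overexpressing MRP-1 efflux transporter; 100% = mean luminescence of untreated control wells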
Pyk2 oligo antag = antagonists of Pyk2 self-association, primary screen, Q293 cells, FERM NanoBiT luminescence, HTS; z-score (the deposit names both 25 µM and 10 µM); AID 1347419, 2020; 99,000 tested, 0.83% active; hits give low values;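 active = Z-score of -3 or lower, scaled per plate to the spread of control and sample wells; inactive = z-score above -3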;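 note: negative z-score means lost luminescence so less FERM oligomerization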
Target sequence (Q14289 whole entry, looked up): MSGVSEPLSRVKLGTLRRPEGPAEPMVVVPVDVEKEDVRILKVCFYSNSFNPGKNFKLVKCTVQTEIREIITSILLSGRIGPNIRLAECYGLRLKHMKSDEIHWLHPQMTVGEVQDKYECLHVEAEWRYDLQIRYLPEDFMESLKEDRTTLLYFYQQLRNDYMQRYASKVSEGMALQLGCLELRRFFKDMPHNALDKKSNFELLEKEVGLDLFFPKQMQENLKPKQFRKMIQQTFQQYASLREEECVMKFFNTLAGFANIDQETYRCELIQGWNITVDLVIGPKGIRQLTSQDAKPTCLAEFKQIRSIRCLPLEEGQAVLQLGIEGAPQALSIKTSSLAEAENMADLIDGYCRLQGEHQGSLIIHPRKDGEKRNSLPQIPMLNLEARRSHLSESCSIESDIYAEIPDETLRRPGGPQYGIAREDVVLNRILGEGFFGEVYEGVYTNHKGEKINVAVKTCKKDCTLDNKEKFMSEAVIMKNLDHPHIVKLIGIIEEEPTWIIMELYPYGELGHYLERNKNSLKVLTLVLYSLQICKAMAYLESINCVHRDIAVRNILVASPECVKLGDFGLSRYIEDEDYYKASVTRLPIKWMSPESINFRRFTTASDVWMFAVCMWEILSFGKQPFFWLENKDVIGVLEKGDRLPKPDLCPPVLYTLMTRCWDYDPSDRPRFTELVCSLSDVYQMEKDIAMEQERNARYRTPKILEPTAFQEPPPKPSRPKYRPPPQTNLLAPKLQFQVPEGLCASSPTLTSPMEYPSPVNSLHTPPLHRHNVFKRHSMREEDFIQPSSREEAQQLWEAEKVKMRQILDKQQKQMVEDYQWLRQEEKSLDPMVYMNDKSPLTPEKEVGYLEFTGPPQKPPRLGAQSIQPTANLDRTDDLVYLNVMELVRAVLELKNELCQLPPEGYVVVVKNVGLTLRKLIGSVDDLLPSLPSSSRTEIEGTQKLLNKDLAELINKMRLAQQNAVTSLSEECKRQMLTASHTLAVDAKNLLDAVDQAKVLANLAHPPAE
Jurkat viability = cytotoxicity toward Jurkat T cells, primary screen, cytotoxicity control, cell-based, Jurkat E6.1, 60K MLSMR library; Jurkat E6.1 viability, ATP luminescence, 48 h; inhibition, % at 4 µM; 56,000 tested, 1.2% active; AID 463, 2006;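 active = inhibition above the mean inhibition of all tested compounds plus 3 SD, cut at about 28% in these data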
F-actin modifier = modifiers of F-actin cytoskeleton organization, primary screen, imaging, HUVEC, phalloidin staining, high-content imaging | HUVEC TNFa F-actin phalloidin imaging | 91,000 tested, 0.18% active | AID 836, 2007 | inhibition, % at 2 µM;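 active = inhibition above the batch mean plus 3 SD and confirmed as a hit by visual image inspection, cut at about 30% in these data, passing the limit was not always enough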
HUVEC inhibit = inhibitors of HUVEC proliferation, primary screen, cell-based, 384-well. 86,000 tested, 1.1% active. viability, % at 10 µM (by protocol). CellTiter-Glo luminescence, 72 h; hits give low values;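 active = viability at or below 30%; inactive = viability above 30%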;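 note: 100% = median luminescence of DMSO-only cell control wells on each plate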
Lung fibro prol = antiproliferative effect on LL 47 fibroblasts – human, LL 47 cells, CellTiter-Glo luminescence, primary screen. 85,000 tested, 1.1% active. viability, % at 10 µM. LL 47 human lung fibroblast viability, ATP luminescence; hits give low values;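 active = viability at or below 50% in the single dose screen; inactive = viability above 50%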;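 note: compound exposure lasted 72 h before the ATP readout; 100% = median luminescence of untreated cell-only wells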
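Material: human LL 47 lung fibroblast cells; quantity: 1,150 cells/well; medium: IMEM plus 15% FBS; doses: 0.1% DMSO in all compound wells; timing: overnight attachment after seeding, then 72 h compound exposure at 37 °C; detection: CellTiter-Glo luminescence; measure: % viability of median cell-only signal; controls: cell-only wells, no compound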
* marks the source's active call; other numbers are inactive results; / = no result shown.

SMILES | H69AR inhibit | Pyk2 oligo antag | Jurkat viability | F-actin modifier | HUVEC inhibit | Lung fibro prol
Cn1c(=O)c(C(=O)NC2CCCCCCC2)c(O)c2ccccc21 | 98.7 | 0.26 | -4.1 | / | 101.9 | 95.6
COc1ccc2nc3oc(C(=O)Nc4ccc(OC)c(OC)c4)cc3cc2c1 | 77.3 | 0.26 | / | -1.1 | 105.6 | 96.6
O=S(Cc1ccccc1)CC(O)(c1ccccc1)c1ccccc1 (centres undefined) | / | 0.21 | / | 22.1 | / | /
CCOC(=O)c1c(C)oc2c1c(C=NCc1ccccn1)c(O)c1ccccc12 | 26.8* | / | 2.7 | / | 48.1 | 91.5
CCOc1cc(C(=O)NCCOC)ccc1OC | 100.2 | -0.9 | 2.7 | -14.7 | 106.3 | 102.0
O=C(NCCN1CCOCC1)NC1(C(F)(F)F)Oc2ccccc2O1 | 18.5* | 0.73 | / | 7.5 | 70.2 | 88.3
CC(O)CNc1nc2ccccc2n1-c1ncnc2sc3c(c12)CCC3 (centres undefined) | 37.9* | 0.48 | -3.3 | 33.3 | 53.3 | 80.8
CC(=O)c1c(C)cc(C)c(CSc2nc(C)cc(=O)[nH]2)c1C | 94.1 | -2.36 | 5.1 | / | 110.5 | 99.6
COc1ccc(C2=CC(c3ccc(F)cc3)n3nnnc3N2)cc1 (centres undefined) | 68.2 | -0.88 | -12.5 | / | 100.9 | 98.0
COC(=O)C1=C(C)NC(C)=C(C(=O)OC)C1c1ccccc1[N+](=O)[O-] | 8.5* | / | / | / | 80.6 | 55.9
CCc1ccc(NC(=O)C2(c3ccccc3)CC2(Cl)Cl)cc1 (centres undefined) | / | -3.07* | / | -5.7 | / | /
CCOC(=O)c1[nH]c(C)c(C(=O)OCCN2C(=O)c3ccccc3C2=O)c1C | 33.9* | -2.35 | -0.6 | -1.7 | 79.3 | 101.2
Cc1cccc(OCC(O)Cn2c(=N)n(CCN3CCCCC3)c3ccccc32)c1 (centres undefined) | 5.5* | 0.44 | 6.5 | / | 50.9 | 69.2
COc1ccccc1-c1c(C)nn2c(N3CCC4(CC3)OCCO4)cc(C)nc12 | 42.8 | -0.32 | 7.3 | 4.1 | 96.9 | 87.9
CC(/C=C/c1ccc2c(c1)OCO2)=N\NC(=O)c1cccc([N+](=O)[O-])c1 | 7.3* | 0.74 | / | 5.9 | 30.7 | 28.3*
CCOc1ccc2nc(COC(=O)c3ccco3)c(C(C)=O)[n+]([O-])c2c1 | 77.2 | 1.04 | -4.7 | 10.3 | 85.1 | 106.3
COC(=O)/C=C/S(=O)(=O)c1ccc(NC(C)=O)cc1 | 1.0* | -0.2 | 70.9* | -6.1 | 79.6 | /
CCCCN1CC(C(=O)NC2CCCCC2)CC1=O (centres undefined) | 90.5 | 0.42 | -12.2 | 15.3 | 101.5 | 101.6
Nc1c(C(=O)NC2CCCC2)c2nc3ccccc3nc2n1N | 82.9 | -0.57 | -0.1 | 47.2* | 79.5 | 92.8
O=C(Oc1cncc(Cl)c1)c1ccco1 | 87.2 | 0.28 | / | 5.5 | 94.1 | 112.2
COCCCn1c(-c2ccsc2)nc2c1c(=O)[nH]c(=O)n2Cc1ccccc1 | 75.0 | -1.04 | -4.5 | 12.5 | 97.2 | 90.6
CCOc1ccc(CSC2=NCCN2)cc1Cl | 78.3 | -1.44 | 5.6 | -8.2 | 77.9 | 79.6
Cc1sc2nc(SCC(=O)NCc3ccco3)n(CCc3ccccc3)c(=O)c2c1C | 22.2* | -1.16 | 2.3 | 7.2 | 60.5 | 46.9*
COc1ccc(N=c2oc3c(OC)cccc3cc2C(=O)NCc2ccco2)cc1OC | 36.3* | 1.56 | 3.2 | / | 56.0 | 90.2
Cc1ccc(S(=O)(=O)Nc2nonc2C)cc1 | 103.9 | 0.05 | -1.8 | 17.2 | 107.2 | 105.0
SMILES | H69AR inhibit | Pyk2 oligo antag | Jurkat viability | F-actin modifier | HUVEC inhibit | Lung fibro prol
COc1ccc(-c2c(C)nn3c(N4CCC(C(=O)NCCN(C)C)CC4)cc(C)nc23)cc1OC | 30.0* | -0.09 | -1.8 | / | 72.4 | 83.4
O=c1c2ccccc2sn1-c1cc(S(=O)(=O)N2CCOCC2)ccc1N1CCCC1 | 1.0* | 0.2 | / | / | 73.1 | 55.4
O=C(Cc1ccccc1)Nc1ccc(N2CCN(Cc3ccccc3F)CC2)cc1 | 81.0 | 0.09 | / | 1.0 | 89.4 | 92.3
COc1ccc(C2=Nn3c(nnc3C3CCCCC3)SC2)cc1OC | 14.5* | -1.75 | / | -5.3 | 81.7 | 41.1*
CCc1cc2c(=O)c(-c3cscn3)coc2c(CN(C)C)c1O | 89.3 | -3.36* | / | 9.2 | 101.8 | 97.0
CCN(CC)c1ccc(C2C(C(=O)OCCOC(C)C)=C(C)NC3=C2C(=O)CCC3)cc1 (centres undefined) | 104.0 | -1.56 | -0.9 | / | 98.8 | 91.4
COC(=O)C1=C(C)OC(N)=C(C#N)C1c1ccccc1 (centres undefined) | 91.2 | -0.05 | 7.3 | 3.6 | 88.5 | 99.7
COC(=O)C1CCCN1C(=O)C1CCCN1C(=O)CNC(=O)OCc1ccccc1 (centres undefined) | 106.0 | -0.32 | 5.1 | / | 93.2 | 94.1
CCOc1ccc(-n2cc(C(=O)Nc3cccc(OC)c3)c3cc(OC)c(OC)cc3c2=O)cc1 | 99.2 | -0.27 | / | -12.1 | 89.1 | 109.0
COc1ccc(-c2cn3c(C)c(C(=O)N4CCN(c5ccc(OC)cc5)CC4)sc3n2)cc1 | 69.7 | / | 9.8 | / | 99.7 | 100.6
CC(=O)Nc1ccc(S(=O)(=O)NC2=C(N3CCN(Cc4ccccc4)CC3)C(=O)c3ccccc3C2=O)cc1 | 30.9* | / | / | 22.3 | 7.0* | 103.1
CCn1c(=O)c(=O)[nH]c2cc(C(=O)NC3CCCc4ccccc43)ccc21 (centres undefined) | 32.0* | -0.1 | / | / | 66.1 | 68.9
COc1ccc2c(=O)c3c(=O)n(Cc4ccco4)c(-c4ccco4)nc3oc2c1 | 71.3 | -0.69 | / | -6.2 | 85.5 | 112.2
Cc1occc1C(=O)NCCCc1ccccc1 | 101.9 | 0.32 | -12.0 | -2.3 | 107.7 | 105.2
CCOC(=O)Cc1cn2c(=O)cc(CSCC(=O)Nc3ccc(C)c(C)c3)nc2s1 | 92.7 | 0.31 | -5.9 | / | 101.8 | 102.9
CCOc1ccc2nc(Cl)c(/C=C/C(=O)c3ccco3)cc2c1 | 8.9* | 1.04 | / | -9.2 | 77.4 | 93.0
COC(=O)C1=C(Nc2ccc(C)cc2)C=C(C)C(C(=O)OC)C1c1cccc(OC)c1 (centres undefined) | 17.2* | -1.04 | / | -6.6 | 72.9 | 59.5
COc1cc(/C=N/NC(=Nc2ccc(C)cc2)c2nc3ccccc3s2)ccc1O | 35.3* | -1.91 | / | 13.8 | 88.2 | 82.1
COc1ccccc1N1CCN(C(=O)C2c3ccccc3Oc3ccccc32)CC1 | 30.2* | -1.29 | 70.3* | -38.2 | 38.8 | 57.6
Cc1cc(C)cc(NC(=O)C2(c3ccccc3)CC2(Cl)Cl)c1 (centres undefined) | / | -2.41 | / | 12.4 | / | /
CCOC(=O)CN1C(=O)C2Cc3ccccc3CN2C1=S (centres undefined) | / | -0.84 | / | -1.2 | / | /
CC(=O)N1CCc2cc(S(=O)(=O)NC(CC(C)C)C(=O)N3CCn4c3nc3ccccc34)ccc21 (centres undefined) | 94.5 | -3.72* | -5.4 | -16.9 | 91.3 | 94.8
O=C1CCCCCN1CP(=O)(O)CN1CCOCC1 | 93.4 | / | -5.0 | / | 93.1 | 103.3
CC(Nc1ccc(Br)cn1)c1cc(Cl)ccc1O (centres undefined) | 53.5 | -3.54* | 0.8 | 5.2 | 65.3 | 79.5
COc1ccc(CNC(=O)C(c2ccc(C)o2)N(Cc2cccs2)C(=O)Cc2cccs2)cc1 (centres undefined) | 23.7* | 0.76 | / | -6.9 | 71.0 | 96.0
